Measured values reported in ChEMBL document CHEMBL3259729, “Optimizing the Physicochemical Properties of Raf/MEK Inhibitors by Nitrogen Scanning” (ACS Med Chem Lett, 2014).
In brackets after ≈: the same amount, converted by molar mass.

How the values were obtained:
[1] = AUC in BALB-nu/nu mouse at 100 mg/kg, po measured after 24 hrs by LC-MS/MS analysis; format: ADME, organism-based; set-up: time < 24 hr, dose 100 mg/kg, route oral; settings: plasma
Method in brief: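 Mice dosed orally at 100 mg/kg as a solution in 5% DMSO, 5% Cremophor EL, 15% PEG400, 15% 2-hydroxypropyl-β-cyclodextrin and 60% water.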

[2] = target: Dual specificity mitogen-activated protein kinase kinase 1 (Homo sapiens, UniProt Q02750, S218E/S222E); test: Inhibition of constitutively active MEK1 S218E,S222E mutant (unknown origin) assessed as MAP kinase 2/Erk2-mediated FAM-Erktide phosphorylation using MAP kinase 2/Erk2 as substrate preincubated for 30 mins by IMAP fluorescence polarization assay
Chain of Dual specificity mitogen-activated protein kinase kinase 1 (Q02750 whole entry S218E/S222E): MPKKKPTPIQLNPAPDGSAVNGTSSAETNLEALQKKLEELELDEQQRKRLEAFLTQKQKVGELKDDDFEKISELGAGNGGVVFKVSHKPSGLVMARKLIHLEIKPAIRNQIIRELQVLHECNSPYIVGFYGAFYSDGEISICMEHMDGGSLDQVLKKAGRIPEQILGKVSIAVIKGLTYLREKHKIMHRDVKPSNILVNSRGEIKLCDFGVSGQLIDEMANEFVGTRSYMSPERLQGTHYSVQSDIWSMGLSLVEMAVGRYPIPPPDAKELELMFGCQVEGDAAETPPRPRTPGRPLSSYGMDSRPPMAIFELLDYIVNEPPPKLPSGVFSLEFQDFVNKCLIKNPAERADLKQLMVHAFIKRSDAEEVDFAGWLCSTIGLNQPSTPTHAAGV

HT-29 = test: Inhibition of human HT-29 cell growth; format: functional, cell-based
[3] = Intrinsic clearance in human liver microsomes at 5 uM by LC/MS/MS analysis; format: ADME; settings: read-out: CLH
[4] = Membrane permeability of the compound at pH 6.5 by PAMPA PSR4p assay; format: physicochemical; settings: read-out: permeability
Cytochrome P450 2C9 [5] = target: T1, Cytochrome P450 2C9 (Homo sapiens, UniProt P11712); test: Inhibition of CYP2C9 in human liver microsomes using diclofenac as substrate measured after 30 mins preincubation by LC-MS/MS analysis in absence of NADPH; format: ADME
T1 sequence (P11712 whole entry): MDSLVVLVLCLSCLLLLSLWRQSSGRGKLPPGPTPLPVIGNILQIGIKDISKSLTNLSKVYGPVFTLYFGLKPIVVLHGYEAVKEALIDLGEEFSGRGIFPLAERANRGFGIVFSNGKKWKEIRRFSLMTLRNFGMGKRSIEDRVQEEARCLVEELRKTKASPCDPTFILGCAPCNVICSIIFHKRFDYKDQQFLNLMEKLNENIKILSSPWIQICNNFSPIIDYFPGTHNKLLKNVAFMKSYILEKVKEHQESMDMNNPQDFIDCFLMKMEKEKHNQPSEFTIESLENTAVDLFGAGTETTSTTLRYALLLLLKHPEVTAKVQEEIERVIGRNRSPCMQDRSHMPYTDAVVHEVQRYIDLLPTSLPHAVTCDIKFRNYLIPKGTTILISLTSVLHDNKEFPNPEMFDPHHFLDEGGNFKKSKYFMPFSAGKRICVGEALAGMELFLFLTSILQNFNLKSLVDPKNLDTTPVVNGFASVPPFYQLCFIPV
Method in brief: (§1)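 The IC50 is determined after a 30 min preincubation without NADPH.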

Cytochrome P450 2C9 [6] = target: T1, Cytochrome P450 2C9; test: Inhibition of CYP2C9 in human liver microsomes using diclofenac as substrate measured after 30 mins preincubation by LC-MS/MS analysis in presence of NADPH; format: ADME
Method in brief: (§2)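 The IC50 is determined after a 30 min preincubation with NADPH.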

Cytochrome P450 3A4 [7] = target: T2, Cytochrome P450 3A4 (Homo sapiens, UniProt P08684); test: Inhibition of CYP3A4 in human liver microsomes using midazolam as substrate measured after 30 mins preincubation by LC-MS/MS analysis in absence of NADPH; format: ADME; method in brief: as §1
T2 sequence (P08684 whole entry): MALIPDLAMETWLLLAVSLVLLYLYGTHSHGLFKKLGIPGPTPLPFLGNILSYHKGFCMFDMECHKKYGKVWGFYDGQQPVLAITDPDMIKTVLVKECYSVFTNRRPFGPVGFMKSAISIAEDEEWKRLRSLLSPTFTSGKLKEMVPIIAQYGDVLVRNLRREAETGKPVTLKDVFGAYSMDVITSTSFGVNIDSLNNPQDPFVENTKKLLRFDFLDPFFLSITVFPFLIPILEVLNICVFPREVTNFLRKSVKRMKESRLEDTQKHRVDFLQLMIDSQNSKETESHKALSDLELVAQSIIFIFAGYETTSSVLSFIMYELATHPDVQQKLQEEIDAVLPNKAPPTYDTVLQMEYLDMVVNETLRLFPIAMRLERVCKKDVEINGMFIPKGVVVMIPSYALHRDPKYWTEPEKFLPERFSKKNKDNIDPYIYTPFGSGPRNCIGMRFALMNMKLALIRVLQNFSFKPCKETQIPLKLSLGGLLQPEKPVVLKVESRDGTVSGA

Cytochrome P450 3A4 [8] = target: T2, Cytochrome P450 3A4; test: Inhibition of CYP3A4 in human liver microsomes using midazolam as substrate measured after 30 mins preincubation by LC-MS/MS analysis in presence of NADPH; format: ADME; method in brief: as §2
[9] = Bioavailability in BALB-nu/nu mouse at 2.5 mg/kg, iv and 5 mg/kg, po by LC-MS/MS analysis; format: ADME, organism-based; settings: in vivo
[10] = Clearance in BALB-nu/nu mouse at 2.5 mg/kg, iv and 5 mg/kg, po by LC-MS/MS analysis; format: ADME, organism-based; settings: in vivo
[11] = Bioavailability in Crlj:CD rat at 2.5 mg/kg, iv and 5 mg/kg, po by LC-MS/MS analysis; format: ADME, organism-based; settings: in vivo
[12] = Clearance in Crlj:CD rat at 2.5 mg/kg, iv and 5 mg/kg, po by LC-MS/MS analysis; format: ADME, organism-based; settings: in vivo
[13] = Bioavailability in cynomolgus monkey at 2.5 mg/kg, iv and 5 mg/kg, po by LC-MS/MS analysis; format: ADME, organism-based, Macaca fascicularis; settings: in vivo
[14] = Clearance in cynomolgus monkey at 2.5 mg/kg, iv and 5 mg/kg, po by LC-MS/MS analysis; format: ADME, organism-based, Macaca fascicularis; settings: in vivo
C32 [15] = test: Antitumor activity against human C32 cells xenografted in po dosed BALB-nu/nu mouse assessed as tumor growth inhibition administered qd for 11 days; format: functional; settings: for ED50: Mus musculus, C32, po, 264 h
Method in brief: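 C32 cells implanted subcutaneously in the right flank of BALB-nu/nu mice, with tumors established before treatment. Compound given orally once daily for 11 days (day 0 to day 10). Tumor size measured twice per week. Values are mean SD, n = 4.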

Mus musculus [16] = test: Toxicity in po dosed BALB-nu/nu mouse xenografted with human C32 cells assessed as body weight administered qd for 11 days; format: organism-based; settings: in vivo, 264 h
Mus musculus [17] = test: Toxicity in po dosed BALB-nu/nu mouse xenografted with human C32 cells assessed as adverse clinical signs administered qd for 11 days; format: organism-based; settings: in vivo, 264 h
[18] = Saturated solubility of the compound in fasted state simulated intestinal fluid after 24 hrs by shaking flask method; format: ADME; settings: fasted state simulated intestinal fluid (FaSSIF)
Method in brief: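 Free crystalline form equilibrated for 24 h in FaSSIF, and the saturated concentration was reported.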

[19] = Dissociation constant, pKa of the compound at 10 mM by spectroscopic titration analysis; format: physicochemical
C32 [20] = test: Growth inhibition of human C32 cells harboring B-Raf V600E mutant
HCT-116 = test: Inhibition of human HCT116 cell growth after 96 hrs by counting kit-8 analysis; format: functional, cell-based; settings: HCT-116, 96 h
[21] = target: RAF proto-oncogene serine/threonine-protein kinase (Homo sapiens, UniProt P04049); test: Inhibition of truncated active C-Raf (unknown origin) assessed as MEK1 phosphorylation using inactive MEK1 K97R as substrate after 45 mins
Chain of RAF proto-oncogene serine/threonine-protein kinase (P04049 whole entry, the tested form may be a part): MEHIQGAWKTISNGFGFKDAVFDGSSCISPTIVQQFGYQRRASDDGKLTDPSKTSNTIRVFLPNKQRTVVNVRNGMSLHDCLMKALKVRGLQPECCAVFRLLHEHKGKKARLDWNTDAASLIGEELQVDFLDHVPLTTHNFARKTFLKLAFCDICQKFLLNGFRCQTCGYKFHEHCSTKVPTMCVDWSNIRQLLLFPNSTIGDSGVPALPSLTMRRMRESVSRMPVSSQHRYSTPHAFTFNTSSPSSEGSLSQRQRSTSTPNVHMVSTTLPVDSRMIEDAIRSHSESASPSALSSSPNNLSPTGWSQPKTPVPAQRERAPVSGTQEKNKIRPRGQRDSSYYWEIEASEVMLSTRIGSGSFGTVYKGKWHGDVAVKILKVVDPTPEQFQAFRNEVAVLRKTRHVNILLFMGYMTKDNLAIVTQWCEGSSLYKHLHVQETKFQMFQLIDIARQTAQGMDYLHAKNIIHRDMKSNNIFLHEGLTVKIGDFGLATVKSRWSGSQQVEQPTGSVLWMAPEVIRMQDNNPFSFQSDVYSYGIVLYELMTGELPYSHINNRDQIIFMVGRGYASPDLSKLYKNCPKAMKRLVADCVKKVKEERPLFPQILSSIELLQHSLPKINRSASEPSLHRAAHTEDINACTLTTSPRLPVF

[22] = Solubility of the compound in fasted state simulated intestinal fluid by LYSA method; format: ADME; settings: fasted state simulated intestinal fluid (FaSSIF)
[23] = Supersaturated solubility of the compound in fasted state simulated intestinal fluid after 4 hrs by miniscale dissolution test; format: ADME; settings: fasted state simulated intestinal fluid (FaSSIF)

SMILES	AUC at 24 h [1] [µM·h]	IC50 [2] [nM]	IC50 (HT-29) [nM]	microsomal CLint at 5 µM [3] [µL/min/mg]	IC50 (HCT-116) [nM]	IC50 [21] [nM]	solubility [22] [µg/mL]	further results
CNS(=O)(=O)[N-]c1cccc(Cc2c(C)c3ccc(OC(=O)N(C)C)cc3oc2=O)c1.[Na+]	78	–	–	–	–	–	–	–
CNS(=O)(=O)Nc1cccc(Cc2c(C)c3cc(C)c(OC(=O)N(C)C)cc3oc2=O)c1	18	29	8	17	–	–	–	Papp [4]: 4 ×10⁻⁶ cm/s
CNS(=O)(=O)Nc1cccc(Cc2c(C)c3ccc(OC(=O)N(C)C)cc3oc2=O)c1	–	110	9	20	–	–	–	IC50 (Cytochrome P450 2C9 [5]): 29 µM; IC50 (Cytochrome P450 2C9 [6]): 96 µM; IC50 (Cytochrome P450 3A4 [7]): 13 µM; IC50 (Cytochrome P450 3A4 [8]): 5.6 µM
CNS(=O)(=O)Nc1cccc(Cc2c(C)c3ccc(Oc4ncccn4)cc3oc2=O)c1F	425	97	–	6.7	–	–	–	IC50 (Cytochrome P450 2C9 [5]): 19 µM; IC50 (Cytochrome P450 2C9 [6]): 19 µM; IC50 (Cytochrome P450 3A4 [7]): 26 µM; IC50 (Cytochrome P450 3A4 [8]): 11 µM; bioavailability [9]: 75%; clearance [10]: 6.8 mL/min/kg; bioavailability [11]: 84%; clearance [12]: 6.6 mL/min/kg; bioavailability [13]: 59%; clearance [14]: 0.9 mL/min/kg; TGI (C32 [15]): 96%; ED50 (C32 [15]): 1.44 mg/kg; Activity (Mus musculus [16]): Non-toxic; Activity (Mus musculus [17]): Non-toxic; solubility thermodynamic at 24 h [18]: 5.5 µg/mL (≈ 11.7 µM); pKa at 10000 µM [19]: 8.86; IC50 (C32 [20]): 57 nM
CNS(=O)(=O)Nc1cccc(Cc2c(C)c3ccc(OC(=O)N(C)C)nc3oc2=O)c1	–	440	600	3	1100	2500	43 (≈ 96.3 µM)	Papp [4]: 3 ×10⁻⁶ cm/s
CNS(=O)(=O)Nc1cccc(Cc2c(C)c3ccc(OC(=O)N(C)C)cc3oc2=O)n1	314	110	73	7	270	70	320 (≈ 717 µM)	Papp [4]: 6 ×10⁻⁶ cm/s
CNS(=O)(=O)Nc1cc(Cc2c(C)c3ccc(OC(=O)N(C)C)cc3oc2=O)ccn1	134	99	25	6	32	32	55 (≈ 123 µM)	Papp [4]: 7 ×10⁻⁶ cm/s; IC50 (Cytochrome P450 2C9 [5]): > 100 µM; IC50 (Cytochrome P450 2C9 [6]): > 100 µM; IC50 (Cytochrome P450 3A4 [7]): > 100 µM; IC50 (Cytochrome P450 3A4 [8]): > 100 µM
CNS(=O)(=O)Nc1cncc(Cc2c(C)c3ccc(OC(=O)N(C)C)cc3oc2=O)c1	–	> 50000	> 10000	–	> 10000	> 50000	240 (≈ 538 µM)	–
CNS(=O)(=O)Nc1ccnc(Cc2c(C)c3cc(C)c(OC(=O)N(C)C)cc3oc2=O)c1	–	37000	5700	–	> 10000	27000	425 (≈ 923 µM)	–
CNS(=O)(=O)Nc1nccc(Cc2c(C)c3ccc(Oc4ccccc4)cc3oc2=O)c1F	–	76	–	–	110	21	–	–
CNS(=O)(=O)Nc1nccc(Cc2c(C)c3ccc(Oc4ccccn4)cc3oc2=O)c1F	–	190	–	–	45	81	–	–
CNS(=O)(=O)Nc1nccc(Cc2c(C)c3ccc(Oc4cnccn4)cc3oc2=O)c1F	–	650	–	–	900	56	–	–
CNS(=O)(=O)Nc1cccc(Nc2c(C)c3ccc(Oc4ncccn4)cc3oc2=O)c1	–	> 50000	–	–	> 10000	> 50000	–	–
CNS(=O)(=O)[N-]c1cccc(Cc2c(C)c3ccc(Oc4ncccn4)cc3oc2=O)c1F.[K+]	–	–	–	–	–	–	–	solubility at 4 h [23]: 12 µg/mL
CNS(=O)(=O)[N-]c1nccc(Cc2c(C)c3ccc(Oc4ncccn4)cc3oc2=O)c1F.[K+] [AVUTOMETINIB POTASSIUM]	–	–	–	–	–	–	–	solubility at 4 h [23]: 57 µg/mL
CNS(=O)(=O)Nc1nccc(Cc2c(C)c3ccc(Oc4ncccn4)cc3oc2=O)c1F [AVUTOMETINIB]	2830	–	–	0.5	40	56	159 (≈ 337 µM)	IC50 (Cytochrome P450 2C9 [5]): 12 µM; IC50 (Cytochrome P450 2C9 [6]): 60 µM; IC50 (Cytochrome P450 3A4 [7]): > 100 µM; IC50 (Cytochrome P450 3A4 [8]): > 100 µM; bioavailability [9]: 93%; clearance [10]: 1.1 mL/min/kg; bioavailability [11]: 66%; clearance [12]: 0.7 mL/min/kg; bioavailability [13]: 82%; clearance [14]: 0.1 mL/min/kg; TGI (C32 [15]): 118%; ED50 (C32 [15]): 0.09 mg/kg; Activity (Mus musculus [16]): Non-toxic; Activity (Mus musculus [17]): Non-toxic; solubility thermodynamic at 24 h [18]: 2.7 µg/mL (≈ 5.73 µM); pKa at 10000 µM [19]: 7.02; IC50 (C32 [20]): 47 nM
